Data: ChEMBL document CHEMBL1127797, “Synthesis of oxadiazolidinedione derivatives as quisqualic acid analogues and their evaluation at a quisqualate-sensitized site in the rat hippocampus” (J Med Chem, 1994)

Tests used:
Conditions in all cases: pyramidal neuron
[1] = Ability to directly depolarize CA1 pyramidal neurons of rat hyppocampal slices before exposure to quisqualic acid; format: functional, cell-based
How it was run: (§1)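 Transverse hippocampal slices (500 μM as printed) from 25-60 day old male Sprague-Dawley rats, preincubated 20-30 min in high Mg2+/low Ca2+ medium, held at 28 °C. Submerged in microperfusion chamber at 34 °C, 95% O2/5% CO2. Schaffer collateral stimulation, stratum radiatum recording of peak field potential amplitude. IC50 (50% inhibition) interpolated from concentration-response data, mean of four experiments; measured before and after 5 min 20 μM quisqualic acid, then after 10 min 2 mM L-α-AA reversal.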

[2] = Sensitization of CA1 pyramidal neurons to depolarizations by L-AP6 after exposure to quisqualic acid; format: functional, cell-based, Rattus norvegicus
[3] = Sensitization of CA1 pyramidal neurons to depolarizations by L-AP6 after reversal with L-alpha-AA; format: functional, cell-based, Rattus norvegicus
How it was run: (§2)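 Rat (male Sprague-Dawley, 25-60 days) hippocampal slices, submerged, 34 °C, 95% O2/5% CO2; Schaffer collateral stimulation with stratum radiatum CA1 field potential recording. L-AP6 IC50 for 50% inhibition of peak amplitude interpolated from concentration-response curves, mean of four experiments; determined before and after slice exposure to sensitizing agent in place of quisqualic acid, then after 2 mM L-α-AA reversal.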

[4] = Sensitization of CA1 pyramidal neurons to depolarizations by L-AP6 before exposure to quisqualic acid; format: functional, cell-based, Rattus norvegicus; how it was run: as §2
[5] = Ability to directly depolarize CA1 pyramidal neurons of rat hyppocampal slices after exposure to quisqualic acid; format: functional, cell-based; how it was run: as §1
[6] = Ability to directly depolarize CA1 pyramidal neurons of rat hyppocampal slices after reversal with L-alpha-AA; format: functional, cell-based; how it was run: as §1
[7] = ability to directly depolarize CA1 pyramidal neurons of rat hyppocampal slices after exposure to quisqualic acid; format: functional, cell-based
How it was run: (§3)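 Transverse hippocampal slices from 25-60 day old male Sprague-Dawley rats, preincubated 20-30 min in high Mg2+/low Ca2+ medium. Submerged at 34 °C under 95% O2/5% CO2. Schaffer collaterals stimulated; field potential peak amplitude recorded in CA1 stratum radiatum. Concentration-response curves run before, after 5 min 20 μM quisqualic acid, and after 10 min 2 mM L-α-AA reversal. IC50 interpolated; mean of four experiments.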

[8] = ability to directly depolarize CA1 pyramidal neurons of rat hyppocampal slices after reversal with L-alpha-AA; format: functional, cell-based; how it was run: as §3
[9] = ability to directly depolarize CA1 pyramidal neurons of rat hyppocampal slices before exposure to quisqualic acid; format: functional, cell-based; how it was run: as §3
[10] = sensitization of CA1 pyramidal neurons to depolarizations by L-AP6 after exposure to quisqualic acid; format: functional, cell-based, Rattus norvegicus
How it was run: (§4)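 Male Sprague-Dawley rat (25-60 day) hippocampal slices were perfused at 34 °C. Schaffer collaterals were stimulated with field potential recording in CA1 stratum radiatum. L-AP6 concentration-response curves were run before and after exposure to test compound substituted for quisqualic acid, then after 10 min 2 mM L-α-AA. IC50 for 50% peak-amplitude inhibition was interpolated.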

[11] = sensitization of CA1 pyramidal neurons to depolarizations by L-AP6 after reversal with L-alpha-AA; format: functional, cell-based, Rattus norvegicus; how it was run: as §4
[12] = sensitization of CA1 pyramidal neurons to depolarizations by L-AP6 before exposure to quisqualic acid; format: functional, cell-based, Rattus norvegicus; how it was run: as §4
[13] = sensitization of CA1 pyramidal neurons by 2 to depolarizations by L-AP4, L-AP5 and L-AP6 after reversal with L-alpha-AA; format: functional, cell-based, Rattus norvegicus
How it was run: (§5)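 Rat hippocampal slices were submerged at 34 °C under 95% O2/5% CO2. Stimulating and recording electrodes sat in CA1 stratum radiatum to record extracellular synaptic field potentials. IC50 of L-AP4, L-AP5 and L-AP6 was measured three times: before, after 20 min exposure to 20 mM test compound in place of quisqualic acid, and after 20 min 2 mM L-α-AA.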

[14] = sensitization of CA1 pyramidal neurons by 2 to depolarizations by L-AP4, L-AP5 and L-AP6 before exposure to quisqualic acid; format: functional, cell-based, Rattus norvegicus; how it was run: as §5
[15] = sensitization of CA1 pyramidal neurons by 2 to depolarizations by L-AP4,L-AP5 and L-AP6 after exposure to quisqualic acid; format: functional, cell-based, Rattus norvegicus; how it was run: as §5

| IC50 [1] [µM] | IC50 [5] [µM] | SMILES | IC50 [2] [µM] | IC50 [4] [µM] | IC50 [10] [µM] | IC50 [13] [µM] | IC50 [14] [µM] | also measured |
| --- | --- | --- | --- | --- | --- | --- | --- | --- |
| 1000 | 530 | O=C(O)[C@@H]1C[C@@H](n2oc(=O)[nH]c2=O)CN1 | 780 | > 10000 | – | – | – | IC50 [3]: > 10000 µM; IC50 [6]: 1100 µM |
| 15 | 14 | O=C(O)[C@@H]1C[C@H](n2oc(=O)[nH]c2=O)CN1 | > 10000 | > 10000 | – | – | – | – |
| – | – | N[C@@H](CCn1oc(=O)[nH]c1=O)C(=O)O | – | – | 170 | – | – | IC50 [7]: 5.5 µM; IC50 [8]: 20 µM; IC50 [9]: 9.8 µM; IC50 [11]: 12000 µM; IC50 [12]: 11000 µM |
| > 10000 | > 10000 | O=C(O)CCn1oc(=O)[nH]c1=O | > 10000 | > 10000 | – | – | – | – |
| 5400 | 3800 | NCCn1oc(=O)[nH]c1=O | > 10000 | > 10000 | – | – | – | – |
| – | – | NC(CCCP(=O)(O)O)C(=O)O (centres undefined) | – | – | – | 2200 | 2300 | IC50 [15]: 310 µM |
| – | – | NC(CCCCP(=O)(O)O)C(=O)O (centres undefined) | – | – | 170 | 12000 | 11000 | – |
| – | – | N[C@@H](CCP(=O)(O)O)C(=O)O | – | – | – | 1700 | 1500 | IC50 [15]: 260 µM |
| – | – | N[C@@H](Cn1oc(=O)[nH]c1=O)C(=O)O [QUISQUALATE] | – | – | 40 | – | – | IC50 [7]: 4 µM; IC50 [8]: 26 µM; IC50 [9]: 7 µM; IC50 [11]: 1900 µM; IC50 [12]: > 10000 µM |
